Assays:
[1] = Cytotoxicity against human HL60 cells assessed as cell viability after 48 hrs by MTS assay; assay type: functional, cell-based; conditions: HL-60, 48 h
Outline: (§1)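 Cells grown in RPMI-1640 or DMEM with 10% FBS at 37 °C, 5% CO2. Seeded, incubated 12 h, then exposed to a range of concentrations in triplicate for 48 h. Viability read by MTS reduction to formazan. IC50 calculated by Reed and Muench method; cis-platin positive control.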

MCF7 = assay: Cytotoxicity against human MCF7 cells assessed as cell viability after 48 hrs by MTS assay; assay type: functional, cell-based; conditions: MCF7, 48 h; outline: as §1
[2] = Cytotoxicity against human SMMC7721 cells assessed as cell viability after 48 hrs by MTS assay; assay type: functional, cell-based; conditions: SMMC-7721, 48 h; outline: as §1
A549 [3] = assay: Cytotoxicity against human A549 cells assessed growth inhibition at 40 uM after 48 hrs by MTS assay relative to control; assay type: functional; conditions: A549, 48 h, read-out: GI
Outline: (§2)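 Cultured in RPMI-1640 or DMEM with 10% FBS at 37 °C under 5% CO2. Cells seeded, given 12 h at 37 °C, then treated with compound at 40 μM for 48 h. Growth inhibition measured by MTS assay (formazan colorimetry).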

RAW264.7 = assay: Inhibition of LPS-induced NO production in mouse RAW264.7 cells at 25 uM preincubated with compound followed by LPS challenge measured after 18 hrs by Griess method; assay type: functional, cell-based
Outline: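 RAW264.7 macrophages seeded at 2 × 10^5 cells/well and treated with serial compound dilutions (maximum 25 μM), then stimulated with LPS 1 μg/mL for 18 h. Supernatant nitrite measured with Griess reagents, absorbance 550 nm. MG-132 positive control. Viability checked in parallel by MTT to exclude cytotoxic interference.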

SW480 = assay: Cytotoxicity against human SW480 cells assessed as cell viability after 48 hrs by MTS assay; assay type: functional, cell-based; conditions: SW480, 48 h; outline: as §1
[4] = Cytotoxicity against human SMMC7721 cells assessed growth inhibition at 40 uM after 48 hrs by MTS assay relative to control; assay type: functional; conditions: SMMC-7721, 48 h, read-out: GI; outline: as §2
[5] = Cytotoxicity against human HL60 cells assessed growth inhibition at 40 uM after 48 hrs by MTS assay relative to control; assay type: functional; conditions: HL-60, 48 h, read-out: GI; outline: as §2
A549 [6] = assay: Cytotoxicity against human A549 cells assessed as cell viability after 48 hrs by MTS assay; assay type: functional, cell-based; conditions: A549, 48 h; outline: as §1

| Structure (SMILES) | IC50 [1] [µM] | IC50 (MCF7) [µM] | IC50 [2] [µM] | inhibition of growth at 40 µM (A549 [3]) [%] | IC50 (RAW264.7) [µM] | IC50 (SW480) [µM] | inhibition of growth at 40 µM [4] [%] | inhibition of growth at 40 µM [5] [%] | IC50 (A549 [6]) [µM] |
| --- | --- | --- | --- | --- | --- | --- | --- | --- | --- |
| C=C1C(=O)[C@]23C[C@@H]1C[C@@H](O)[C@H]2C12CO[C@@H]4OC[C@](C)(CC[C@@H]1OC3=O)[C@@H]42 (stereo partly specified) | 14.3 | 13.7 | 12.5 | > 50 | 3.51 | > 40 | > 50 | > 50 | 10.2 |
| C=C1C(=O)[C@]23C[C@@H]1CC[C@H]2C12C(O)O[C@@H](OC)[C@@H]1C(C)(C)CC[C@@H]2OC3=O (stereo partly specified) | 3 | 2.4 | 4.2 | > 50 | 1.47 | 3.2 | > 50 | > 50 | 3.9 |
| C=C1C(=O)[C@]23C[C@@H]1CC[C@H]2C12[C@@H](OC)O[C@@H](O)[C@@H]1C(C)(C)CC[C@@H]2OC3=O (stereo partly specified) | 3.5 | 3.9 | 4.7 | > 50 | 1.36 | 3.9 | > 50 | > 50 | 1.2 |
| C=C1C(=O)[C@]23C[C@@H]1CC[C@H]2[C@@]12CO[C@@H](O)[C@@H]1C(C)(C)CC[C@@H]2OC3=O | 2.1 | 3.4 | 3.3 | > 50 | 0.74 | 1.7 | > 50 | > 50 | 2.1 |
| C=C1C(=O)[C@]23C[C@@H]1CC[C@H]2C12[C@H](OC)O[C@@H](O)[C@@H]1C(C)(C)CC[C@@H]2OC3=O (stereo partly specified) | 3.2 | 3.2 | 5 | > 50 | 1.56 | 4.6 | > 50 | > 50 | 3.4 |
| C=C1C(=O)[C@@]23C[C@@H]1C[C@H]1O[C@@H]4OC[C@]5([C@H](CCC(C)(C)[C@@H]45)OC2=O)[C@H]13 | 15.4 | 14 | 15.8 | > 50 | 4.93 | 15.2 | > 50 | > 50 | 14 |
| C=C1C(=O)[C@]23C[C@@H]1C[C@@H](O)[C@H]2[C@@]12CO[C@@H](O)[C@@H]1C(C)(C)CC[C@@H]2OC3=O | 10.3 | 14 | 11.4 | > 50 | 3.56 | 10.9 | > 50 | > 50 | 14.3 |
| C=C1C(=O)[C@]23C[C@@H]1CC[C@H]2C12CO[C@@H](O)[C@@H]1C(C)(C)[C@@H](O)C[C@@H]2OC3=O (stereo partly specified) | 9.2 | 15.7 | 9.8 | > 50 | 3.53 | 5.5 | > 50 | > 50 | 13.3 |
| C=C1C(=O)[C@]23C[C@@H]1CC[C@H]2C12C(O)O[C@@H](O)[C@@H]1C(C)(C)CC[C@@H]2OC3=O (stereo partly specified) | 16.8 | > 40 | 31.8 | > 50 | 7.42 | 14.8 | > 50 | > 50 | 39 |
